Activity calls are given as the source filed them. No cut-off for these calls is given here.
Key:
[1] = target: T1, Apoptosis regulator Bcl-2 (Homo sapiens, UniProt P10415); test: Inhibition of FAM-Bim peptide binding to human full-length N-terminal His6-tagged Bcl2 (2 to 206 residues) expressed in Escherichia coli S12 extract measured after 30 mins by fluorescence polarization assay
[2] = Inhibition of FAM-Bim peptide binding to human full-length N-terminal His6-tagged Bcl2 R106A/R109A mutant expressed in Escherichia coli S12 extract measured after 30 mins by fluorescence polarization assay
[3] = target: T1, Apoptosis regulator Bcl-2; test: Induction of BCl-2 dephosphorylation in human HL-60 cells at 1 to 5 uM measured after 24 hrs by coimmunoprecipitation method; assay type: cell-based; details: dose microM 1-5, time 24.0 hrs
In short: (§1)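 Cells treated for 24 h, then lysed in 1% CHAPS buffer. 500 μg total protein precleared with protein A-Sepharose, incubated overnight with 5 μg specific antibody, captured on protein A-Sepharose or G-agarose, then immunoblotted. Bax/Bcl-2 complex, pBcl-2 (Ser70) and total Bcl-2 read out; n = 3 independent samples.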

[4] = Binding affinity to human full-length N-terminal His6-tagged prephosphorylated Bcl2 R106A/R109A mutant expressed in Escherichia coli S12 extract by isothermal titration calorimetry
[5] = target: T1, Apoptosis regulator Bcl-2; test: Induction of BCl-2 dephosphorylation in human OCI-AML-3 cells assessed as increase in Bax expression at 1 to 5 uM measured after 24 hrs by coimmunoprecipitation method; assay type: cell-based; details: dose microM 1-5, time 24.0 hrs; in short: as §1
HL-60 = test: Induction of apoptosis in human HL-60 cells measured after 48 hrs by FITC-Annexin V/PS staining based; assay type: functional, cell-based; details: HL-60, 48 h
[6] = Binding affinity to human full-length N-terminal His6-tagged Bcl2 R106A/R109A mutant expressed in Escherichia coli S12 extract by isothermal titration calorimetry
[7] = target: T1, Apoptosis regulator Bcl-2; test: Induction of BCl-2 dephosphorylation in human OCI-AML-3 cells at 1 to 5 uM measured after 24 hrs by coimmunoprecipitation method; assay type: cell-based; details: dose microM 1-5, time 24.0 hrs; in short: as §1
[8] = target: T1, Apoptosis regulator Bcl-2; test: Induction of BCl-2 dephosphorylation in human HL-60 cells assessed as increase in Bax expression at 1 to 5 uM measured after 24 hrs by coimmunoprecipitation method; assay type: cell-based; details: dose microM 1-5, time 24.0 hrs; in short: as §1
MCF7 = test: Induction of apoptosis in human MCF7 cells measured after 48 hrs by FITC-Annexin V/PS staining based; assay type: functional, cell-based; details: MCF7, 48 h
OCI-AML-3 = test: Induction of apoptosis in human OCI-AML-3 cells measured after 48 hrs by FITC-Annexin V/PS staining based; assay type: functional, cell-based; details: OCI-AML-3, 48 h
KG-1 = test: Induction of apoptosis in human KG-1 cells measured after 48 hrs by FITC-Annexin V/PS staining based; assay type: functional, cell-based; details: KG-1, 48 h
[9] = target: T1, Apoptosis regulator Bcl-2; test: Binding affinity to human full-length N-terminal His6-tagged prephosphorylated Bcl2 (2 to 206 residues) expressed in Escherichia coli S12 extract after 30 mins using FAM-labelled compound by fluorescence polarization assay
[10] = Binding affinity to human full-length N-terminal His6-tagged prephosphorylated Bcl2 R106A/R109A mutant expressed in Escherichia coli S12 extract after 30 mins using FAM-labelled compound by fluorescence polarization assay
[11] = target: T1, Apoptosis regulator Bcl-2; test: Binding affinity to human full-length N-terminal His6-tagged Bcl2 (2 to 206 residues) expressed in Escherichia coli S12 extract after 30 mins using FAM-labelled compound by fluorescence polarization assay
[12] = Binding affinity to human full-length N-terminal His6-tagged Bcl2 R106A/R109A mutant expressed in Escherichia coli S12 extract after 30 mins using FAM-labelled compound by fluorescence polarization assay
[13] = target: T1, Apoptosis regulator Bcl-2; test: Induction of BCl-2 dephosphorylation in human HL-60 cells assessed as increase in Bax expression at 5 to 15 uM measured after 24 hrs by coimmunoprecipitation method; assay type: cell-based; details: filed as modulator, dose microM 5-15, time 24.0 hrs; in short: as §1
[14] = target: T1, Apoptosis regulator Bcl-2; test: Induction of BCl-2 dephosphorylation in human OCI-AML-3 cells assessed as increase in Bax expression at 5 to 10 uM measured after 24 hrs by coimmunoprecipitation method; assay type: cell-based; details: dose microM 5-10, time 24.0 hrs; in short: as §1
[15] = target: T1, Apoptosis regulator Bcl-2; test: Induction of BCl-2 dephosphorylation in human OCI-AML-3 cells at 5 to 10 uM measured after 24 hrs by coimmunoprecipitation method; assay type: cell-based; details: dose microM 5-10, time 24.0 hrs; in short: as §1
[16] = target: T1, Apoptosis regulator Bcl-2; test: Induction of BCl-2 dephosphorylation in human HL-60 cells at 5 to 15 uM measured after 24 hrs by coimmunoprecipitation method; assay type: cell-based; details: filed as modulator, dose microM 5-15, time 24.0 hrs; in short: as §1
Bcl-2-like protein 1 [17] = target: T2, Bcl-2-like protein 1 (Homo sapiens, UniProt Q07817); test: Effect on Bcl-xl phosphorylation in human HL-60 cells at 1 to 30 uM by Western blot analysis; details: dose microM 1-30
Bcl-2-like protein 1 [18] = target: T2, Bcl-2-like protein 1; test: Inhibition of FAM-Bim peptide binding to Bcl-xl (unknown origin) measured after 30 mins by fluorescence polarization assay
[19] = target: Induced myeloid leukemia cell differentiation protein Mcl-1 (Homo sapiens, UniProt Q07820); test: Inhibition of FAM-Bim peptide binding to MCl1 (unknown origin) measured after 30 mins by fluorescence polarization assay
[20] = Resistance ratio of EC50 for induction of apoptosis in human OCI-AML-3 cells to EC50 for Induction of apoptosis in human MCF7 cells; assay type: functional
[21] = Resistance ratio of EC50 for induction of apoptosis in human HL-60 cells to EC50 for Induction of apoptosis in human MCF7 cells; assay type: functional
[22] = target: T1, Apoptosis regulator Bcl-2; test: Effect on Bcl2 phosphorylation in human HL-60 cells by Western blot analysis
[23] = target: T1, Apoptosis regulator Bcl-2; test: Induction of BCl-2 dephosphorylation in human HL-60 cells assessed as increase in Bax expression at 5 to 10 uM measured after 24 hrs by coimmunoprecipitation method; assay type: cell-based; details: dose microM 5-10, time 24.0 hrs; in short: as §1
[24] = Resistance ratio of EC50 for induction of apoptosis in human HL-60 cells to EC50 for Induction of apoptosis in human KG-1 cells; assay type: functional
[25] = target: T1, Apoptosis regulator Bcl-2; test: Induction of BCl-2 dephosphorylation in human HL-60 cells at 5 to 10 uM measured after 24 hrs by coimmunoprecipitation method; assay type: cell-based; details: dose microM 5-10, time 24.0 hrs; in short: as §1
[26] = Resistance ratio of EC50 for induction of apoptosis in human OCI-AML-3 cells to EC50 for Induction of apoptosis in human KG-1 cells; assay type: functional

Chain of Induced myeloid leukemia cell differentiation protein Mcl-1 (Q07820 whole entry): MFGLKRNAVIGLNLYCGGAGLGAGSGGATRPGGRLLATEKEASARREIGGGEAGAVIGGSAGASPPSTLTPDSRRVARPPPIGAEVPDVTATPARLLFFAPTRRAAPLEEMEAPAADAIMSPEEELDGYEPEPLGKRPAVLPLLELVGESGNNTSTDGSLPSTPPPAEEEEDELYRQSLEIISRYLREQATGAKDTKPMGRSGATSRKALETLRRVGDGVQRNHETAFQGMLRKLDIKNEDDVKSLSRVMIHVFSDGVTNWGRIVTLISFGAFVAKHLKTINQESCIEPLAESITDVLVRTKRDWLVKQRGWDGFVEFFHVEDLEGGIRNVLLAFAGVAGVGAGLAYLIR
T2 sequence (Q07817 whole entry): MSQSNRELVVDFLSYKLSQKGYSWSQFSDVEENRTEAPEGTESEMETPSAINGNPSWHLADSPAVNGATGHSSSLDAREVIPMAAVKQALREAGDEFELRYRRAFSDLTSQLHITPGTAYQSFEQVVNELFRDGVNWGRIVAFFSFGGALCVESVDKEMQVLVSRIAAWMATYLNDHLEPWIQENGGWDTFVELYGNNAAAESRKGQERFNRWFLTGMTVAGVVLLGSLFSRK
T1 sequence (P10415 whole entry, the tested form may be a part): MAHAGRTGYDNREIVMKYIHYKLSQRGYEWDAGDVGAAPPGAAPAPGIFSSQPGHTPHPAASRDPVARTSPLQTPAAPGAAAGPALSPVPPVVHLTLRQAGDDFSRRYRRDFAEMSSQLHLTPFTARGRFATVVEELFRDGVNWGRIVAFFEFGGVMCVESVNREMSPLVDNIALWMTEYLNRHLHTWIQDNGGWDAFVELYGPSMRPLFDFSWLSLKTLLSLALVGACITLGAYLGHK

| SMILES | Ki [1] [µM] | Ki [2] [µM] | EC50 (HL-60) [µM] | EC50 (MCF7) [µM] | EC50 (OCI-AML-3) [µM] | EC50 (KG-1) [µM] | Ki (Bcl-2-like protein 1 [18]) [µM] | Ki [19] [µM] | other results |
| --- | --- | --- | --- | --- | --- | --- | --- | --- | --- |
| N#CC1=C(NCCC(=O)O)c2ccc(Sc3ccc(Br)cc3)c3cccc(c23)C1=O | 1.27 | 1.44 | – | – | – | – | – | – | – |
| N#CC1=C(NCCC(=O)NCc2ccccc2C(=O)O)c2ccc(Sc3ccc(Br)cc3)c3cccc(c23)C1=O | 1.35 | 1.75 | – | – | – | – | – | – | – |
| CC1(C)CCC(CN2CCN(c3ccc(C(=O)NS(=O)(=O)c4ccc(NCC5CCOCC5)c([N+](=O)[O-])c4)c(Oc4cnc5[nH]ccc5c4)c3)CC2)=C(c2ccc(Cl)cc2)C1 [VENETOCLAX] | – | – | 8.1 | 1.35 | 6.8 | 0.85 | – | – | Activity [3]: inactive; Kd [4]: 0.0055 µM; Activity [5]: inactive; Kd [6]: 0.0045 µM; Activity [7]: inactive; Activity [8]: inactive |
| N#CC1=C(NCCC(=O)NCCOCCO)c2ccc(Sc3ccc(Br)cc3)c3cccc(c23)C1=O | 0.81 | 0.77 | – | – | – | – | – | – | – |
| N#CC1=C(NCc2ccc(C(=O)O)cc2)c2ccc(Sc3ccc(Br)cc3)c3cccc(c23)C1=O | 0.78 | 0.94 | – | – | – | – | – | – | – |
| CC[C@H](C)[C@H](NC(=O)[C@H](CCCNC(=N)N)NC(=O)[C@H](CCCNC(=N)N)NC(=O)[C@H](CC(C)C)NC(=O)[C@H](CS)NC(=O)[C@H](CCC(=O)O)NC(=O)[C@H](CO)NC(=O)[C@H](CC(C)C)NC(=O)[C@H](CCCCN)NC(=O)[C@H](CCCCN)NC(=O)[C@@H](NC(=O)[C@H](CO)NC(=O)[C@H](C)NC(=O)[C@H](CC(=O)O)NC(=O)[C@H](CCC(N)=O)NC(=O)[C@@H]1CCCN1C(=O)[C@@H]1CCCN1C(=O)[C@@H](N)CCC(N)=O)[C@@H](C)O)C(=O)NCC(=O)N[C@@H](CC(=O)O)C(=O)N[C@@H](CCC(=O)O)C(=O)N[C@@H](CC(C)C)C(=O)N[C@@H](CC(=O)O)C(=O)N[C@@H](CO)C(=O)N[C@@H](CC(N)=O)C(=O)N[C@@H](CCSC)C(=O)N[C@@H](CCC(=O)O)C(=O)N[C@@H](CC(C)C)C(=O)N[C@@H](CCC(N)=O)C(=O)N[C@@H](CCCNC(=N)N)C(=O)N[C@@H](CCSC)C(=O)N[C@H](C(=O)N[C@@H](C)C(=O)N[C@@H](CC(=O)O)C(=O)N[C@H](C(=O)N[C@@H](CC(=O)O)C(=O)O)C(C)C)[C@@H](C)CC | – | – | – | – | – | – | – | – | Kd [9]: 0.0021 µM; Kd [10]: 0.0162 µM; Kd [11]: 0.0196 µM; Kd [12]: 0.0155 µM |
| N#CC1=C(NCCC(=O)NCc2ccc(C(=O)O)cc2)c2ccc(Sc3ccc(Br)cc3)c3cccc(c23)C1=O | 0.16 | 1.65 | 3.8 | 5.5 | 4 | 4.9 | 0.81 | 0.32 | Activity [13]: Active; Activity ([14]; filed as modulator): Active; Activity ([15]; filed as modulator): Active; Activity [16]: Active; Activity (Bcl-2-like protein 1 [17]): inactive |
| CCCCNC1=C(C#N)C(=O)c2cccc3c(Sc4ccc(Br)cc4)ccc1c23 | 0.21 | 0.15 | 16.9 | 3.1 | 15.4 | 2.7 | 0.55 | 0.35 | Ratio EC50 [20]: 5; Activity [14]: inactive; Activity [15]: inactive; Ratio EC50 [21]: 5; Activity [22]: inactive; Activity [23]: inactive; Ratio EC50 [24]: 5; Activity [25]: inactive; Ratio EC50 [26]: 5 |
| N#CC1=C(C#N)c2ccc(Sc3ccc(Br)cc3)c3cccc(c23)C1=O | 0.85 | 1.67 | – | – | – | – | 0.75 | 0.49 | – |
| CN(C)c1ccc(CNC(=O)CCNC2=C(C#N)C(=O)c3cccc4c(Sc5ccc(Br)cc5)ccc2c34)cc1 | 4.32 | 0.84 | – | – | – | – | – | – | – |
| N#CC1=C(NCCC(=O)NCc2ccccc2)c2ccc(Sc3ccc(Br)cc3)c3cccc(c23)C1=O | 1.05 | 1.88 | 21.7 | 18.5 | 22.3 | 16.8 | 1.11 | 0.56 | Activity [14]: inactive; Activity [15]: inactive; Activity [23]: inactive; Activity [25]: inactive |
| CC1(C)CCC(c2ccc(Cl)cc2)=C(CN2CCN(c3ccc(C(=O)NS(=O)(=O)c4ccc(N[C@H](CCN5CCOCC5)CSc5ccccc5)c(S(=O)(=O)C(F)(F)F)c4)cc3)CC2)C1 [NAVITOCLAX] | – | – | – | – | – | – | – | – | Kd [4]: 0.0306 µM; Kd [6]: 0.0278 µM |
| N#CC1=C(NCCC(=O)NCc2cccc(C(=O)O)c2)c2ccc(Sc3ccc(Br)cc3)c3cccc(c23)C1=O | 1.02 | 1.67 | – | – | – | – | – | – | – |

From ChEMBL document CHEMBL4699647, “Targeting the Allosteric Pathway That Interconnects the Core-Functional Scaffold and the Distal Phosphorylation Sites for Specific Dephosphorylation of Bcl-2” (J Med Chem, 2020)
